# Laboratory results: ChEMBL document CHEMBL2346560, “Structure and function of a potent lipopolysaccharide-binding antimicrobial and anti-inflammatory peptide” (J Med Chem, 2013)
# Calls of active or inactive are those of the source. The rule behind the calls is not given here. Bridge positions count the residues as written; N and C are the ends. Peptide text beside a SMILES is read from it.
# Assays:
# RAW264.7 [1] = test: Antiinflammatory activity in mouse RAW264.7 cells assessed as inhibition of LPS-induced NFkappaB translocation from cytoplasm to nucleus preincubated for 1 hr prior to LPS-challenge measured after 3 hrs by Western blotting analysis; assay type: functional, cell-based
# Outline: (§1)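 RAW 264.7 cells (1 × 10^6/well) were serum-starved in RPMI-1640 for 16 h. They were pretreated with peptide (0, 5, 10, 20 µg/mL) for 1 h, then given LPS (E. coli 055:B5, 0 or 100 ng/mL) for 3 h. Cells were washed in ice-cold PBS, and cytoplasmic or nuclear fractions were blotted for TLR4, JNK, NF-κB p65 and β-actin. Control was LPS alone.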
# RAW264.7 [2] = test: Antiinflammatory activity in mouse RAW264.7 cells assessed as inhibition of LPS-induced TLR4 expression at 20 ug/mL preincubated for 1 hr prior to LPS-challenge measured after 3 hrs by Western blotting analysis relative to LPS-treated control; assay type: functional; outline: as §1
# RAW264.7 [3] = test: Antiinflammatory activity in mouse RAW264.7 cells assessed as inhibition of LPS-induced NO production at 2.5 ug/mL after 24 hrs by spectrophotometric analysis relative to control; assay type: functional; settings: RAW264.7, 24 h
# Outline: (§2)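 RAW 264.7 cells (1 × 10^7) in RPMI-1640 with 10% FBS and penicillin/streptomycin were treated with peptide (2.5, 5, 10, 20 µg/mL) with or without LPS (E. coli 055:B5, 100 ng/mL) for 24 h. Medium nitrite was measured with Griess reagent at A540 against a NaNO2 standard curve. Control was LPS alone. Mean ± SEM of three separate experiments.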
# Escherichia coli [4] = test: Antibacterial activity against Escherichia coli ATCC 25922 after 16 hrs by broth dilution method; assay type: functional; settings: ATCC 25922, 16 h
# Outline: (§3)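 MIC read-out, reported in µg/mL with µM equivalents. Each value is the mean of three independent experiments, each run in duplicate.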
# RAW264.7 [5] = test: Antiinflammatory activity in mouse RAW264.7 cells assessed as inhibition of LPS-induced NO production at 20 ug/mL after 24 hrs by spectrophotometric analysis relative to control; assay type: functional; settings: RAW264.7, 24 h; outline: as §2
# [6] = Toxicity in human RBC assessed as induction of hemolysis at 12.5 ug/mL after 30 mins relative to control; assay type: cell-based, Erythrocyte; settings: red blood cells (RBC), read-out: Activity
# Outline: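 Human red blood cells incubated with peptide. Hemoglobin release read as absorbance at 540 nm and expressed against 1% Triton X-100 as positive control.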
# Candida albicans [7] = test: Antifungal activity against ampicillin, benzylpencillin-resistant Candida albicans 08030809 after 16 hrs by broth dilution method; assay type: functional; settings: Candida albicans, 08030809, 16 h; outline: as §3
# Staphylococcus aureus [8] = test: Antibacterial activity against Staphylococcus aureus ATCC 2592 treated with NaCl after 16 hrs by broth dilution method; assay type: functional; settings: ATCC 2592, 16 h
# Outline: (§4)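 Salt sensitivity of the MIC. Peptide was tested in water, NaCl, CaCl2, MgCl2 or PBS (Na2HPO4-NaH2PO4, pH 7.4), with every salt at 150 mM. Values are means of three independent experiments, each run in duplicate.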
# Escherichia coli [9] = test: Antibacterial activity against Escherichia coli ATCC 25922 treated with CaCl2 after 16 hrs by broth dilution method; assay type: functional; settings: ATCC 25922, 16 h; outline: as §4
# Bacillus subtilis [10] = test: Antibacterial activity against Bacillus subtilis 6633 treated with MgCl2 after 16 hrs by broth dilution method; assay type: functional; settings: Bacillus subtilis, 6633, 16 h; outline: as §4
# Candida albicans [11] = test: Antifungal activity against Candida albicans ATCC 2002 after 16 hrs by broth dilution method; assay type: functional; settings: ATCC 2002, 16 h; outline: as §3
# Candida albicans [12] = test: Antifungal activity against ampicillin, benzylpencillin-resistant Candida albicans 080227710 after 16 hrs by broth dilution method; assay type: functional; settings: Candida albicans, 080227710, 16 h; outline: as §3
# Bacillus subtilis [13] = test: Antibacterial activity against Bacillus subtilis 6633 treated with water after 16 hrs by broth dilution method; assay type: functional; settings: Bacillus subtilis, 6633, 16 h; outline: as §4
# RAW264.7 [14] = test: Antiinflammatory activity in mouse RAW264.7 cells assessed as inhibition of LPS-induced IL6 production at 20 ug/mL after 24 hrs by ELISA relative to control; assay type: functional; settings: RAW264.7, 24 h
# Outline: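 RAW 264.7 cells (2 × 10^5) were plated and allowed to adhere. They were given peptide (2.5, 5, 10, 20 µg/mL) with or without LPS (E. coli 055:B5, 20 ng/mL) for 24 h. Supernatant TNF-α, IL-6 and MCP-1 were measured by ELISA at A450. Controls were LPS alone and untreated cells. Mean ± SEM of three separate experiments.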
# Escherichia coli [15] = test: Antibacterial activity against ampicillin, benzylpencillin-resistant Escherichia coli 08A866 after 16 hrs by broth dilution method; assay type: functional; settings: 08A866, 16 h; outline: as §3
# Escherichia coli [16] = test: Antibacterial activity against Escherichia coli ATCC 25922 treated with water after 16 hrs by broth dilution method; assay type: functional; settings: ATCC 25922, 16 h; outline: as §4
# RAW264.7 [17] = test: Cytotoxicity against mouse RAW264.7 cells at 100 ug/mL after 24 hrs by MTT assay relative to control; assay type: cell-based; settings: raw264.7, 24 h
# Pseudomonas aeruginosa = test: Antibacterial activity against Pseudomonas aeruginosa ATCC 27853 after 16 hrs by broth dilution method; assay type: functional; settings: ATCC 27853, 16 h
# Outline: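 MIC determined by an earlier in-house method. Values are means of three independent experiments, each run in duplicate.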
# Candida albicans [18] = test: Antifungal activity against Candida albicans ATCC 2002 treated with CaCl2 after 16 hrs by broth dilution method; assay type: functional; settings: ATCC 2002, 16 h; outline: as §4
# Lipopolysaccharide (LPS) = test: Binding affinity to Escherichia coli 055:B5 lipopolysaccharide by NMR titration assay
# Outline: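 2D TOCSY NMR titration: peptide 2.5 mM in 95% H2O/TFE-d3 (6:4, v/v) with 5% D2O, pH 6.2, 25 °C, alone or with LPS from E. coli 055:B5 (2.5 mM : 1 µg and 2.5 mM : 5 µg). Readout is the ratio of amide proton peak heights, free versus LPS-bound, per residue.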
# Staphylococcus aureus [19] = test: Antibacterial activity against Staphylococcus aureus ATCC 2592 treated with CaCl2 after 16 hrs by broth dilution method; assay type: functional; settings: ATCC 2592, 16 h; outline: as §4
# RAW264.7 [20] = test: Cytotoxicity against mouse RAW264.7 cells at <25 ug/mL after 24 hrs by MTT assay; assay type: cell-based; settings: raw264.7, 24 h
# Escherichia coli [21] = test: Antibacterial activity against Escherichia coli 08A852 assessed as plasma membrane rupture after 30 mins by scanning electron microscopic analysis; assay type: functional, organism-based
# Outline: (§5)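 E. coli (about 2 × 10^7 CFU/mL) was exposed to peptide at 1 × MIC, 37 °C, 30 min, beside an untreated control. Cells were pelleted, fixed in 2.5% buffered glutaraldehyde (4 °C, 2 h), post-fixed in 1% osmium tetroxide (2 h), dehydrated through graded ethanol, frozen in tert-butyl alcohol and vacuum-dried, then imaged by SEM.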
# Staphylococcus aureus [22] = test: Antibacterial activity against Staphylococcus aureus ATCC 2592 treated with PBS after 16 hrs by broth dilution method; assay type: functional; settings: ATCC 2592, 16 h; outline: as §4
# Escherichia coli [23] = test: Antibacterial activity against Escherichia coli ATCC 25922 assessed as plasma membrane rupture after 30 mins by scanning electron microscopic analysis; assay type: functional, organism-based; outline: as §5
# Escherichia coli [24] = test: Bactericidal activity against Escherichia coli ATCC 25922 at 5 times MIC after 60 mins by colony counting assay (reference value: 296 CFU); assay type: functional
# RAW264.7 [25] = test: Antiinflammatory activity in mouse RAW264.7 cells assessed as inhibition of LPS-induced NO production after 24 hrs by spectrophotometric analysis; assay type: functional, cell-based; outline: as §2
structure (smiles),measurement,setting,value
CC[C@H](C)[C@H](NC(=O)[C@H](Cc1cnc[nH]1)NC(=O)[C@H](CO)NC(=O)[C@@H](NC(=O)[C@@H](NC(=O)[C@@H](NC(=O)[C@@H](NC(=O)[C@H](CCCNC(=N)N)NC(=O)[C@H](CC(C)C)NC(=O)[C@H](CCCCN)NC(=O)[C@H](CCC(=O)O)NC(=O)[C@H](CCCCN)NC(=O)[C@H](CC(C)C)NC(=O)[C@H](CCCCN)NC(=O)[C@@H]1CSSC[C@H](NC(=O)[C@H](CCCCN)NC(=O)[C@@H](N)CCCNC(=N)N)C(=O)N[C@@H](CC(N)=O)C(=O)N[C@@H](Cc2ccccc2)C(=O)N[C@@H](CC(C)C)C(=O)N1)[C@@H](C)O)C(C)C)[C@@H](C)CC)[C@@H](C)O)C(=O)N[C@@H](CC(=O)O)C(=O)N[C@@H](CCCCN)C(=O)N[C@H](C(=O)N[C@@H](CC(C)C)C(=O)N[C@@H](CCCNC(=N)N)C(=O)N1CCC[C@H]1C(=O)N[C@@H](CCC(N)=O)C(=O)NCC(=O)O)C(C)C (H-RKCNFLCKLKEKLRTVITSHIDKVLRPQG-OH; disulfide 3-7),inhibition,RAW264.7 [1],Dose-dependent effect
same,inhibition at 20 µg/mL,RAW264.7 [2],85%
same,inhibition at 2.5 µg/mL,RAW264.7 [3],17%
same,MIC,Escherichia coli [4],1.37 µM
same,inhibition at 20 µg/mL,RAW264.7 [5],70%
same,"hemolysis at 0.5 h, 12.5 ug/mL",[6],2.5%
same,MIC,Candida albicans [7],1.37 µM
same,MIC,Staphylococcus aureus [8],4.69 µg/mL
same,MIC,Escherichia coli [9],2.35 µg/mL
same,MIC,Bacillus subtilis [10],75 µg/mL
same,MIC,Candida albicans [11],1.37 µM
same,MIC,Candida albicans [12],5.48 µM
same,MIC,Bacillus subtilis [13],> 100 µg/mL
same,inhibition at 20 µg/mL,RAW264.7 [14],86%
same,MIC,Escherichia coli [15],2.74 µM
same,MIC,Escherichia coli [16],4.69 µg/mL
same,Activity,RAW264.7 [17],3.3%
same,MIC,Pseudomonas aeruginosa,5.48 µM
same,MIC,Candida albicans [18],2.35 µg/mL
same,Activity,Lipopolysaccharide (LPS),Active
same,MIC,Staphylococcus aureus [19],4.69 µg/mL
same,Activity,RAW264.7 [20],Non-toxic
same,Activity,Escherichia coli [21],Active
same,MIC,Staphylococcus aureus [22],4.69 µg/mL
same,Activity,Escherichia coli [23],Active
same,CFU,Escherichia coli [24],0
same,inhibition,RAW264.7 [25],Dose-dependent effect
